# The source made the active and inactive calls. No cut-off for these calls is given here.
# Experiments:
# Homo sapiens [1] = species on record: Homo sapiens; test: Selectivity index, ratio of Ki for recombinant human CB2 receptor to Ki for recombinant human CB1 receptor
# Summary of the method: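 Index computed as Ki(CB2)/Ki(CB1). Each Ki comes from [3H]-CP-55,940 displacement on transfected HEK membranes (0.14 nM radioligand for CB1, 0.084 nM for CB2) via Cheng-Prusoff.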
# Cannabinoid receptor 2 = Cannabinoid receptor 2 (Homo sapiens, UniProt P34972); test: Displacement of [3H]CP-55,940 from recombinant human CB2 receptor expressed in HEK cells; format: cell-based, HEK293
# Summary of the method: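 Competition binding on membranes of HEK cells transfected with human CB2, using [3H]-CP-55,940 at 0.084 nM (radioligand Kd 0.31 nM). Displacement curves give IC50, converted to Ki by the Cheng-Prusoff equation. Reference ligands run in parallel.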
# Homo sapiens [2] = species on record: Homo sapiens; test: Selectivity index, ratio of Ki for recombinant human CB1 receptor to Ki for recombinant human CB2 receptor
# Summary of the method: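 Index computed as Ki(CB1)/Ki(CB2). Each Ki comes from [3H]-CP-55,940 displacement on transfected HEK membranes (0.14 nM radioligand for CB1, 0.084 nM for CB2) via Cheng-Prusoff.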
# Cannabinoid receptor 1 = Cannabinoid receptor 1 (Homo sapiens, UniProt P21554); test: Displacement of [3H]CP-55,940 from recombinant human CB1 receptor expressed in HEK cells; format: cell-based, HEK293
# Summary of the method: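 Competition binding on membranes of HEK cells transfected with human CB1, using [3H]-CP-55,940 at 0.14 nM (radioligand Kd 0.18 nM). Displacement curves give IC50, converted to Ki by the Cheng-Prusoff equation. Reference ligands run in parallel.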
# Rattus norvegicus [3] = test: Reduction in sucrose intake in Wistar rat at 2 mg/kg, ip administered 30 mins before lights off measured 6 hrs after lights off relative to vehicle-treated control; format: functional; set-up: scale not given: the % may be the effect or the level left; settings: route intraperitoneal
# Summary of the method: (§1)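 Wistar rats had free access to 1% w/v sucrose solution, water and regular chow. On test day they were split into groups of n = 15, matched on body weight and on sucrose and food intake over the prior 3 days. Drug was suspended in saline with 0.05% v/v Tween 80 and given ip at 0, 1 or 2 mg/kg (3 mL/kg), 30 min before lights off. Data were analysed by ANOVA with Newman-Keuls test.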
# Rattus norvegicus [4] = test: Reduction in food intake in Wistar rat at 2 mg/kg, ip administered 30 mins before lights off measured 6 hrs after lights off relative to vehicle-treated control; format: functional, organism-based; set-up: dose 2 mg/kg; summary of the method: as §1
# Rattus norvegicus [5] = test: Reduction in water intake in Wistar rat at 2 mg/kg, ip administered 30 mins before lights off measured 6 hrs after lights off relative to vehicle-treated control; format: functional, organism-based; set-up: dose 2 mg/kg; summary of the method: as §1
# Chain of Cannabinoid receptor 1 (P21554 whole entry): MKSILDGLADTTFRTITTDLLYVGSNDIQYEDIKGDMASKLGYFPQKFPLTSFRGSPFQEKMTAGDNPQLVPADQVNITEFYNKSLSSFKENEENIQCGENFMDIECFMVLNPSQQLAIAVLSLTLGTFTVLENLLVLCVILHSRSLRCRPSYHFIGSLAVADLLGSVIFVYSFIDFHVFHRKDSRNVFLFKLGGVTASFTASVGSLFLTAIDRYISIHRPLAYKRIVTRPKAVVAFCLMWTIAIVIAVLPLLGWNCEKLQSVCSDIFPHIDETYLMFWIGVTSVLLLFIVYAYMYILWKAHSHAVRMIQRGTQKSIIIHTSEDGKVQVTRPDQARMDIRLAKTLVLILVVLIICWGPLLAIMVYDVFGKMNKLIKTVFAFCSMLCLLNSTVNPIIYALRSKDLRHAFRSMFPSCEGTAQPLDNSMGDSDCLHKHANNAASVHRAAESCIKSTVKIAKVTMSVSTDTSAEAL
# Chain of Cannabinoid receptor 2 (P34972 whole entry): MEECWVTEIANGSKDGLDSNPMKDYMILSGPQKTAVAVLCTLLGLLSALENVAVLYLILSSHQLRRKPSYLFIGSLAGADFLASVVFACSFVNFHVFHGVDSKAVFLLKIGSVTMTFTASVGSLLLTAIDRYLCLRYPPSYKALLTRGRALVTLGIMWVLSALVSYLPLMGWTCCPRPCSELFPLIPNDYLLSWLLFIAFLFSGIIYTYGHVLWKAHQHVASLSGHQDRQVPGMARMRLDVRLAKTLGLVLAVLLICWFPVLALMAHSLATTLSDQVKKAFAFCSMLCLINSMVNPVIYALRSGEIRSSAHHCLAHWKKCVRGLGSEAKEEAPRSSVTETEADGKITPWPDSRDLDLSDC
Structure (SMILES),Ratio Ki (Homo sapiens [1]),Ki (Cannabinoid receptor 2) [µM],Ratio Ki (Homo sapiens [2]),Ki (Cannabinoid receptor 1) [µM],Activity (Rattus norvegicus [3]) [%],Activity (Rattus norvegicus [4]),Activity (Rattus norvegicus [5])
CCc1c(C(=O)NC2CCCCC2)nn(-c2ccc(Cl)c(Cl)c2)c1-n1c(C)ccc1C,0.035,0.0017,28.2,0.048,,,
CCc1c(C(=O)NCc2ccc(Cl)c(Cl)c2)nn(-c2ccc(Cl)c(Cl)c2)c1-n1cccc1,0.065,0.0296,15.3,0.454,,,
Cc1c(C(=O)NC2CCCCC2)nn(-c2ccc(Cl)c(Cl)c2)c1-n1cccc1Cl,0.11,0.0009,9.56,0.0086,,,
Cc1c(C(=O)NC2CCCCC2)nn(-c2ccc(Cl)cc2Cl)c1-n1c(Cl)ccc1Cl,2,0.0191,0.49,0.0094,,,
CCc1c(C(=O)NC2CCCCC2)nn(-c2ccc(Cl)cc2Cl)c1-n1cccc1,5.3,0.0158,0.19,0.003,,,
Cc1c(C(=O)NCc2ccc(Cl)c(Cl)c2)nn(-c2ccc(Cl)cc2Cl)c1-n1cc2c(c1)CCCC2,1.6,0.0729,0.63,0.0459,,,
Cc1c(C(=O)NCc2ccc(Cl)c(Cl)c2)nn(-c2ccc(Cl)c(Cl)c2)c1-n1c(Cl)ccc1Cl,2.9,0.162,0.34,0.0556,,,
CCc1c(C(=O)NCc2ccc(Cl)c(Cl)c2)nn(-c2ccc(Cl)cc2Cl)c1-n1cccc1,9.3,0.455,0.11,0.0487,,,
CCc1c(C(=O)NC2CCCCC2)nn(-c2ccc(Cl)c(Cl)c2)c1-n1cccc1,0.033,0.00051,30,0.0153,,,
Cc1c(C(=O)NC2CCCCC2)nn(-c2ccc(Cl)cc2Cl)c1-n1cccc1Cl,2.4,0.0183,0.4,0.0077,,,
Cc1c(C(=O)NC2CCCCC2)nn(-c2ccc(Cl)c(Cl)c2)c1-n1c(Cl)ccc1Cl,0.23,0.0013,4.31,0.0056,,,
Cc1c(C(=O)NCc2ccc(Cl)c(Cl)c2)nn(-c2ccc(Cl)cc2Cl)c1-n1cccc1Cl,3.9,0.0985,0.26,0.0252,,,
CCc1c(C(=O)NCc2ccc(Cl)c(Cl)c2)nn(-c2ccc(Cl)cc2Cl)c1-n1c(C)ccc1C,1.06,0.0531,0.94,0.0561,,,
Cc1c(C(=O)NCc2ccc(Cl)c(Cl)c2)nn(-c2ccc(Cl)c(Cl)c2)c1-n1cccc1Cl,0.73,0.0539,1.38,0.0741,,,
CCc1c(C(=O)NCc2ccc(Cl)c(Cl)c2)nn(-c2ccc(Cl)c(Cl)c2)c1-n1c(C)ccc1C,0.118,0.114,8.49,0.966,,,
CCc1ccc(CC)n1-c1c(C)c(C(=O)NC2CCCCC2)nn1-c1ccc(Cl)c(Cl)c1,3,0.41,0.33,0.136,,,
Cc1c(C(=O)NCc2ccc(Cl)c(Cl)c2)nn(-c2ccc(Cl)cc2Cl)c1-n1c(Cl)ccc1Cl,2,0.135,0.49,0.0661,,,
CCc1ccc(CC)n1-c1c(C)c(C(=O)NCc2ccc(Cl)c(Cl)c2)nn1-c1ccc(Cl)c(Cl)c1,,> 10,,> 10,,,
CCc1c(C(=O)NC2CCCCC2)nn(-c2ccc(Cl)cc2Cl)c1-n1c(C)ccc1C,112,0.754,0.009,0.0067,,,
Cc1c(C(=O)NC2CCCCC2)nn(-c2ccc(Cl)cc2Cl)c1-n1cc2c(c1)CCCC2,164,0.376,0.006,0.0023,25,inactive,inactive

# From ChEMBL document CHEMBL1909537, “1-Aryl-5-(1H-pyrrol-1-yl)-1H-pyrazole-3-carboxamide: an effective scaffold for the design of either CB1 or CB2 receptor ligands” (Eur J Med Chem, 2011)
